Assay: phase I trial: safety and tolerability
Assay type: in vivo, human
Summary of the method: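 Fifteen patients were dosed orally twice daily (three per cohort, 100–800 mg). AEs, DLTs, physical exams, vital signs, ECGs and laboratory chemistry, hematology and coagulation were recorded from first dose to end of treatment. AEs were graded by the investigator using NCI CTCAE v4.03. DLTs were assessed in cycle 1 (days 1–28): grade ≥3 or immune-related non-hematologic events, and grade ≥4 hematologic events.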

[1] = 800 mg two times per day, one patient

NS(=O)(=O)[C@H]1CC[C@](F)(CC[C@H]2c3ccccc3-c3cncn32)CC1 [M4112]
grade 3 allergic dermatitis: DLT during cycle 1 [1] | serious TEAE (one patient, 800 mg two times per day cohort, related to treatment)
20.5%: median probability of a DLT (Bayesian model estimate) (800 mg)
2 (13.3) n (%): Abdominal distension (Total (N=15)) | Abdominal pain (Total (N=15)) | Alanine aminotransferase increased (Total (N=15)) | Amylase increased (Total (N=15)) | Anemia of malignant disease (Total (N=15)) | Aspartate aminotransferase increased (Total (N=15)) | Blood alkaline phosphatase increased (Total (N=15)) | Dehydration (Total (N=15)) | Dyspepsia (Total (N=15)) | Dysphagia (Total (N=15)) | Fever (Total (N=15)) | Gamma-glutamyl transferase increased (Total (N=15)) | Hypercalcemia (Total (N=15)) | Lymphocyte count decreased (Total (N=15)) | Maculopapular rash (Total (N=15)) | Palmar-plantar erythrodysesthesia syndrome (Total (N=15)) | Platelet count decreased (Total (N=15)) | Tumor pain (Total (N=15))
26.7%: TEAE nausea (all patients (N=15)) | TEAE vomiting (all patients (N=15))
grade 3 disease progression: serious TEAE (one patient, 400 mg two times per day cohort, unrelated to treatment)
1 (33.3) n (%): Blood alkaline phosphatase increased (600 mg two times per day (n=3)) | Blood creatinine increased (600 mg two times per day (n=3)) | Dehydration (600 mg two times per day (n=3)) | Fatigue (600 mg two times per day (n=3)) | Gamma-glutamyl transferase increased (600 mg two times per day (n=3)) | Nausea (600 mg two times per day (n=3)) | Tumor pain (600 mg two times per day (n=3)) | Vomiting (600 mg two times per day (n=3)) | Alanine aminotransferase increased (800 mg two times per day (n=3)) | Any SAE (800 mg two times per day (n=3)) | Blood alkaline phosphatase increased (800 mg two times per day (n=3)) | Blood creatine phosphokinase increased (800 mg two times per day (n=3)) | Blood creatinine increased (800 mg two times per day (n=3)) | Decreased appetite (800 mg two times per day (n=3)) | Fatigue (800 mg two times per day (n=3)) | Fever (800 mg two times per day (n=3)) | Gamma-glutamyl transferase increased (800 mg two times per day (n=3)) | Lymphocyte count decreased (800 mg two times per day (n=3)) | Nausea (800 mg two times per day (n=3)) | Platelet count decreased (800 mg two times per day (n=3))
no MTD was defined: MTD (doses up to 800 mg two times per day)
≤ 6 h: time to resolution of the DLT after treatment withdrawal (800 mg two times per day, grade 3 allergic dermatitis with fever and hypotension)
15 (100) n (%): Any AE (Total (N=15))
13.3%: patients who discontinued M4112 treatment due to TEAEs (two of 15 patients)
0 (0.0) n (%): Aspartate aminotransferase increased (600 mg two times per day (n=3)) | Blood creatine phosphokinase increased (600 mg two times per day (n=3)) | Cough (600 mg two times per day (n=3)) | Decreased appetite (600 mg two times per day (n=3)) | Dyspepsia (600 mg two times per day (n=3)) | Dysphagia (600 mg two times per day (n=3)) | Fever (600 mg two times per day (n=3)) | Hypercalcemia (600 mg two times per day (n=3)) | Lymphocyte count decreased (600 mg two times per day (n=3)) | Maculopapular rash (600 mg two times per day (n=3)) | Palmar-plantar erythrodysesthesia syndrome (600 mg two times per day (n=3)) | Platelet count decreased (600 mg two times per day (n=3)) | Abdominal distension (800 mg two times per day (n=3)) | Abdominal pain (800 mg two times per day (n=3)) | Amylase increased (800 mg two times per day (n=3)) | Anemia of malignant disease (800 mg two times per day (n=3)) | Cough (800 mg two times per day (n=3)) | Dehydration (800 mg two times per day (n=3)) | Diarrhea (800 mg two times per day (n=3)) | Dyspepsia (800 mg two times per day (n=3)) | Dysphagia (800 mg two times per day (n=3)) | Hypercalcemia (800 mg two times per day (n=3)) | Lipase increased (800 mg two times per day (n=3)) | Maculopapular rash (800 mg two times per day (n=3)) | Palmar-plantar erythrodysesthesia syndrome (800 mg two times per day (n=3)) | Tumor pain (800 mg two times per day (n=3)) | Vomiting (800 mg two times per day (n=3))
3 (100) n (%): Any AE (800 mg two times per day (n=3))
no DLTs were observed: DLT (600 mg two times per day (n=3))
4 (26.7) n (%): Nausea (Total (N=15)) | Vomiting (Total (N=15))
33.3%: TEAE fatigue (all patients (N=15))
5 (33.3) n (%): Fatigue (Total (N=15))
3.1%–62.2: probability of a DLT, 95% credible interval (800 mg)
not established: RP2D (in vivo)
3 (20.0) n (%): Any SAE (Total (N=15)) | Blood creatine phosphokinase increased (Total (N=15)) | Blood creatinine increased (Total (N=15)) | Cough (Total (N=15)) | Decreased appetite (Total (N=15)) | Diarrhea (Total (N=15)) | Lipase increased (Total (N=15))
grade 2 ascites: serious TEAE (one patient, 600 mg two times per day cohort, unrelated to treatment)
grade 2 QT prolongation: QT prolongation resulting in dose reduction (not a DLT) [1]
no deaths reported: deaths during the dose-escalation phase (all doses)
2 (66.7) n (%): Diarrhea (600 mg two times per day (n=3)) | Lipase increased (600 mg two times per day (n=3)) | Aspartate aminotransferase increased (800 mg two times per day (n=3))
